Source: ChEMBL document CHEMBL5329156, “Discovery and development of novel substituted monohydrazides as potent antifungal agents” (RSC Med Chem, 2023)
Values after ≈ are worked out from the molar mass of the structure shown. Active and inactive are the calls of the source. No cut-off for these calls is given here.

Key:
[1] = test system: Candida albicans; experiment: Antibiofilm activity against Candida albicans ATCC 10231 assessed as reduction in biofilm production at 1.96 to 3.9 microg/ml by biofilm formation assay; format: functional, organism-based; details: dose 1.96-3.9 µg/ml
[2] = test system: Candida albicans; experiment: Antifungal activity against itraconazole/fluconazole susceptible Candida albicans ATCC MYA-2310 assessed as fungal growth inhibition by double dilution method; format: functional
Procedure, shortened: (§1)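 Broth microdilution after CLSI M27-A3/M38-A2 with minor modifications. A single colony was grown overnight in YPD at 35 °C with shaking at 200 rpm. Cells were mixed 1:1 with compound (final 0.06-31.3 µg/mL, from DMSO stocks) and incubated 48 h at 35 °C.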

[3] = test system: Candida albicans; experiment: Antifungal activity against Candida albicans ATCC 10231 assessed as fungal growth inhibition by double dilution method; format: functional
Procedure, shortened: (§2)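 Broth microdilution after CLSI M27-A3/M38-A2 with minor changes. Single colony grown overnight in YPD at 35 °C, 200 rpm. Compound final range 0.06-31.3 µg/mL; incubated 48 h at 35 °C.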

[4] = test system: [Candida] auris; experiment: Antifungal activity against Candida auris AR Bank # 390 assessed as fungal growth inhibition by double dilution method; format: functional; details: Candidozyma auris; procedure, shortened: as §2
[5] = test system: Pichia kudriavzevii; experiment: Antifungal activity against Pichia kudriavzevii ATCC 6258 assessed as fungal growth inhibition by double dilution method; format: functional; procedure, shortened: as §2
[6] = test system: Candida albicans; experiment: Antifungal activity against itraconazole/fluconazole resistant Candida albicans ATCC MYA-1003 assessed as fungal growth inhibition by double dilution method; format: functional; procedure, shortened: as §1
[7] = test system: Aspergillus fumigatus; experiment: Antifungal activity against Aspergillus fumigatus NRRL 6113 assessed as fungal growth inhibition by double dilution method; format: functional
[8] = test system: [Candida] auris; experiment: Antifungal activity against Candida auris AR Bank # 385 assessed as fungal growth inhibition by double dilution method; format: functional; details: Candidozyma auris; procedure, shortened: as §2
[9] = test system: [Candida] auris; experiment: Antifungal activity against Candida auris AR Bank # 386 assessed as fungal growth inhibition by double dilution method; format: functional; details: Candidozyma auris; procedure, shortened: as §2
[10] = test system: [Candida] auris; experiment: Antifungal activity against Candida auris AR Bank # 383 assessed as fungal growth inhibition by double dilution method; format: functional; details: Candidozyma auris; procedure, shortened: as §2
[11] = test system: [Candida] auris; experiment: Antifungal activity against Candida auris AR Bank # 389 assessed as fungal growth inhibition by double dilution method; format: functional; details: Candidozyma auris; procedure, shortened: as §2
[12] = test system: HEK293; experiment: Cytotoxicity against human HEK-293 cells assessed as reduction in cell viability at 31.3 microg/ml; format: toxicity, cell-based; details: dose 31.3 µg/ml
Procedure, shortened: (§3)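 Cells in DMEM with 10% FBS and 1% Pen/Strep, seeded at 10,000 cells/well and held overnight at 37 °C, 5% CO2. Compounds added at final 31.3-0.12 µg/mL (0.05% DMSO vehicle) for 24 h. Resazurin then added for 6 h; fluorescence read at ex 560/em 590. Triton X-100 1% as positive control; values normalized to vehicle. Run in quadruplicate.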

[13] = test system: Candida albicans; experiment: Antifungal activity against itraconazole/fluconazole resistant Candida albicans ATCC 90819 assessed as fungal growth inhibition by double dilution method; format: functional; procedure, shortened: as §1
[14] = test system: [Candida] auris; experiment: Antifungal activity against Candida auris AR Bank # 0390 assessed as fungal growth inhibition by double dilution method; format: functional; details: Candidozyma auris; procedure, shortened: as §2
[15] = test system: Candida duobushaemulonii; experiment: Antifungal activity against Candida duobushaemulonii AR Bank # 391 assessed as fungal growth inhibition by double dilution method; format: functional; details: Candidozyma duobushaemuli; procedure, shortened: as §2
[16] = test system: [Candida] auris; experiment: Antifungal activity against Candida auris AR Bank # 387 assessed as fungal growth inhibition by double dilution method; format: functional; details: Candidozyma auris; procedure, shortened: as §2
[17] = test system: Aspergillus nidulans; experiment: Antifungal activity against Aspergillus nidulans ATCC 38163 assessed as fungal growth inhibition by double dilution method; format: functional
[18] = test system: [Candida] auris; experiment: Antifungal activity against Candida auris AR Bank # 388 assessed as fungal growth inhibition by double dilution method; format: functional; details: Candidozyma auris; procedure, shortened: as §2
[19] = test system: Saccharomyces cerevisiae; experiment: Antifungal activity against Saccharomyces cerevisiae AR Bank # 399 assessed as fungal growth inhibition by double dilution method; format: functional; procedure, shortened: as §2
[20] = test system: [Candida] auris; experiment: Antifungal activity against Candida auris AR Bank # 0384 assessed as fungal growth inhibition by double dilution method; format: functional; details: Candidozyma auris; procedure, shortened: as §2
[21] = test system: Clavispora lusitaniae; experiment: Antifungal activity against Clavispora lusitaniae AR Bank # 398 assessed as fungal growth inhibition by double dilution method; format: functional; procedure, shortened: as §2
[22] = test system: HepG2; experiment: Cytotoxicity against human HepG2 cells assessed as reduction in cell viability upto 31.3 microg/ml; format: toxicity, cell-based; details: dose < 31.3 µg/ml; procedure, shortened: as §3
[23] = test system: Candida albicans; experiment: Antifungal activity against itraconazole/fluconazole susceptible Candida albicans ATCC MYA-2876 assessed as fungal growth inhibition by double dilution method; format: functional; procedure, shortened: as §1
[24] = test system: Nakaseomyces glabratus; experiment: Antifungal activity against Candida glabrata ATCC 22019 assessed as fungal growth inhibition by double dilution method; format: functional; procedure, shortened: as §2
[25] = test system: Aspergillus fumigatus; experiment: Antifungal activity against Aspergillus fumigatus NRRL 163 assessed as fungal growth inhibition by double dilution method; format: functional
[26] = test system: [Candida] auris; experiment: Antifungal activity against Candida auris AR Bank # 381 assessed as fungal growth inhibition by double dilution method; format: functional; details: Candidozyma auris; procedure, shortened: as §2
[27] = test system: Candida albicans; experiment: Antifungal activity against itraconazole/fluconazole resistant Candida albicans ATCC MYA-1237 assessed as fungal growth inhibition by double dilution method; format: functional; procedure, shortened: as §1
[28] = test system: [Candida] haemuloni; experiment: Antifungal activity against Candida haemulonii AR Bank # 393 assessed as fungal growth inhibition by double dilution method; format: functional; details: Candidozyma haemuli; procedure, shortened: as §2
[29] = test system: Aspergillus fumigatus; experiment: Antifungal activity against Aspergillus fumigatus NRRL 5109 assessed as fungal growth inhibition by double dilution method; format: functional
[30] = test system: Aspergillus flavus; experiment: Antifungal activity against Aspergillus flavus ATCC MYA-3631 assessed as fungal growth inhibition by double dilution method; format: functional
[31] = test system: J774.A1; experiment: Cytotoxicity against J774A.1 cells assessed as reduction in cell viability at 31.3 microg/ml; format: toxicity, cell-based; details: mouse, dose 31.3 µg/ml; procedure, shortened: as §3
[32] = test system: Nakaseomyces glabratus; experiment: Antifungal activity against Candida glabrata ATCC 2001 assessed as fungal growth inhibition by double dilution method; format: functional; procedure, shortened: as §2
[33] = test system: [Candida] haemuloni; experiment: Antifungal activity against Candida haemulonii AR Bank # 395 assessed as fungal growth inhibition by double dilution method; format: functional; details: Candidozyma haemuli; procedure, shortened: as §2
[34] = test system: [Candida] auris; experiment: Antifungal activity against Candida auris AR Bank # 382 assessed as fungal growth inhibition by double dilution method; format: functional; details: Candidozyma auris; procedure, shortened: as §2
[35] = test system: Kodamaea ohmeri; experiment: Antifungal activity against Kodamaea ohmeri AR Bank # 396 assessed as fungal growth inhibition by double dilution method; format: functional; procedure, shortened: as §2
[36] = test system: [Candida] auris; experiment: Antifungal activity against Candida auris AR Bank # 384 assessed as fungal growth inhibition by double dilution method; format: functional; details: Candidozyma auris; procedure, shortened: as §2
[37] = test system: Cryptococcus neoformans; experiment: Antifungal activity against Cryptococcus neoformans ATCC MYA-895 assessed as fungal growth inhibition by double dilution method; format: functional; procedure, shortened: as §2
[38] = test system: Candida duobushaemulonii; experiment: Antifungal activity against Candida duobushaemulonii AR Bank # 392 assessed as fungal growth inhibition by double dilution method; format: functional; details: Candidozyma duobushaemuli; procedure, shortened: as §2
[39] = test system: Candida duobushaemulonii; experiment: Antifungal activity against Candida duobushaemulonii AR Bank # 394 assessed as fungal growth inhibition by double dilution method; format: functional; details: Candidozyma duobushaemuli; procedure, shortened: as §2
[40] = test system: Saccharomyces cerevisiae; experiment: Antifungal activity against Saccharomyces cerevisiae AR Bank # 400 assessed as fungal growth inhibition by double dilution method; format: functional; procedure, shortened: as §2
[41] = test system: Pichia kudriavzevii; experiment: Antifungal activity against Pichia kudriavzevii AR Bank # 397 assessed as fungal growth inhibition by double dilution method; format: functional; procedure, shortened: as §2
[42] = test system: Candida albicans; experiment: Antifungal activity against Candida albicans ATCC 64124 assessed as fungal growth inhibition by double dilution method; format: functional; procedure, shortened: as §1
[43] = test system: Aspergillus terreus; experiment: Antifungal activity against Aspergillus terreus ATCC MYA-3633 assessed as fungal growth inhibition by double dilution method; format: functional

For `O=C(NNc1ccc(F)cc1F)c1ccccn1`, the Activity [1] was “inactive”, the MIC [2] was 31.3 µg/mL (≈ 126 µM) and the MIC [3] was 0.12 µg/mL (≈ 0.482 µM). For the same compound, the MIC [4] was 0.12 µg/mL (≈ 0.482 µM), the MIC [5] was 0.49 µg/mL (≈ 1.97 µM) and the MIC [6] was 0.49 µg/mL (≈ 1.97 µM). For the same compound, the MIC [7] was 31.3 µg/mL (≈ 126 µM), the MIC [8] was 0.49 µg/mL (≈ 1.97 µM) and the MIC [9] was 0.49 µg/mL (≈ 1.97 µM). For the same compound, the MIC [10] was 0.49 µg/mL (≈ 1.97 µM), the MIC [11] was 0.24 µg/mL (≈ 0.963 µM) and the Activity [12] was “Non-Toxic”. The MIC [13] was 0.98 µg/mL (≈ 3.93 µM), the MIC [14] was 0.12 µg/mL (≈ 0.482 µM) and the MIC [15] was 0.12 µg/mL (≈ 0.482 µM). The MIC [16] was 0.12 µg/mL (≈ 0.482 µM), the MIC [17] was 0.49 µg/mL (≈ 1.97 µM) and the MIC [18] was 0.12 µg/mL (≈ 0.482 µM). The MIC [19] was 0.49 µg/mL (≈ 1.97 µM), the MIC [20] was 0.49 µg/mL (≈ 1.97 µM) and the MIC [21] was 1.95 µg/mL (≈ 7.82 µM). The Activity [22] was “Non-Toxic”, the MIC [23] was 0.98 µg/mL (≈ 3.93 µM) and the MIC [24] was 1.95 µg/mL (≈ 7.82 µM). The MIC [25] was over 31.3 µg/mL, the MIC [26] was 0.49 µg/mL (≈ 1.97 µM) and the MIC [27] was 0.49 µg/mL (≈ 1.97 µM). For the same compound, the MIC [28] was 0.49 µg/mL (≈ 1.97 µM), the MIC [29] was 15.6 µg/mL (≈ 62.6 µM) and the MIC [30] was 15.6 µg/mL (≈ 62.6 µM). For the same compound, the Activity [31] was “Non-Toxic”, the MIC [32] was 0.98 µg/mL (≈ 3.93 µM) and the MIC [33] was 0.24 µg/mL (≈ 0.963 µM). For the same compound, the MIC [34] was 0.49 µg/mL (≈ 1.97 µM), the MIC [35] was 0.98 µg/mL (≈ 3.93 µM) and the MIC [36] was 0.49 µg/mL (≈ 1.97 µM). The MIC [37] was 0.24 µg/mL (≈ 0.963 µM), the MIC [38] was 0.49 µg/mL (≈ 1.97 µM) and the MIC [39] was 3.9 µg/mL (≈ 15.6 µM). It also gave an MIC [40] of 0.49 µg/mL (≈ 1.97 µM), an MIC [41] of at most 0.06 µg/mL and an MIC [42] of 1.95 µg/mL (≈ 7.82 µM). The MIC [43] was 0.98 µg/mL (≈ 3.93 µM).
